Experimental findings from ChEMBL document CHEMBL1147215, “Novel 2-aminobenzothiazoles as selective neuronal nitric oxide synthase inhibitors” (Bioorg Med Chem Lett, 2007) are described below.

As usually defined, the IC50 is the concentration that inhibits the measured activity by half. The low end stands for inhibition by little substance, the high end for a need for much substance.

In experiment [1] the target is Nitric oxide synthase, inducible (Homo sapiens, UniProt P35228). Nature of the experiment: Inhibition of human inducible NOS activity. The method in brief: (§1)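 Human NOS isoform activity read out as conversion of [³H]L-arginine to [³H]L-citrulline. Percent inhibition was measured at 8–12 inhibitor concentrations to derive IC₅₀.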
The target in experiment [2] is Nitric oxide synthase 1 (Homo sapiens, UniProt P29475). As to the kind of experiment: Inhibition of human neuronal NOS activity.
In experiment [3] the target is T1, Nitric oxide synthase 3 (Homo sapiens, UniProt P29474).
T1 sequence (P29474 whole entry): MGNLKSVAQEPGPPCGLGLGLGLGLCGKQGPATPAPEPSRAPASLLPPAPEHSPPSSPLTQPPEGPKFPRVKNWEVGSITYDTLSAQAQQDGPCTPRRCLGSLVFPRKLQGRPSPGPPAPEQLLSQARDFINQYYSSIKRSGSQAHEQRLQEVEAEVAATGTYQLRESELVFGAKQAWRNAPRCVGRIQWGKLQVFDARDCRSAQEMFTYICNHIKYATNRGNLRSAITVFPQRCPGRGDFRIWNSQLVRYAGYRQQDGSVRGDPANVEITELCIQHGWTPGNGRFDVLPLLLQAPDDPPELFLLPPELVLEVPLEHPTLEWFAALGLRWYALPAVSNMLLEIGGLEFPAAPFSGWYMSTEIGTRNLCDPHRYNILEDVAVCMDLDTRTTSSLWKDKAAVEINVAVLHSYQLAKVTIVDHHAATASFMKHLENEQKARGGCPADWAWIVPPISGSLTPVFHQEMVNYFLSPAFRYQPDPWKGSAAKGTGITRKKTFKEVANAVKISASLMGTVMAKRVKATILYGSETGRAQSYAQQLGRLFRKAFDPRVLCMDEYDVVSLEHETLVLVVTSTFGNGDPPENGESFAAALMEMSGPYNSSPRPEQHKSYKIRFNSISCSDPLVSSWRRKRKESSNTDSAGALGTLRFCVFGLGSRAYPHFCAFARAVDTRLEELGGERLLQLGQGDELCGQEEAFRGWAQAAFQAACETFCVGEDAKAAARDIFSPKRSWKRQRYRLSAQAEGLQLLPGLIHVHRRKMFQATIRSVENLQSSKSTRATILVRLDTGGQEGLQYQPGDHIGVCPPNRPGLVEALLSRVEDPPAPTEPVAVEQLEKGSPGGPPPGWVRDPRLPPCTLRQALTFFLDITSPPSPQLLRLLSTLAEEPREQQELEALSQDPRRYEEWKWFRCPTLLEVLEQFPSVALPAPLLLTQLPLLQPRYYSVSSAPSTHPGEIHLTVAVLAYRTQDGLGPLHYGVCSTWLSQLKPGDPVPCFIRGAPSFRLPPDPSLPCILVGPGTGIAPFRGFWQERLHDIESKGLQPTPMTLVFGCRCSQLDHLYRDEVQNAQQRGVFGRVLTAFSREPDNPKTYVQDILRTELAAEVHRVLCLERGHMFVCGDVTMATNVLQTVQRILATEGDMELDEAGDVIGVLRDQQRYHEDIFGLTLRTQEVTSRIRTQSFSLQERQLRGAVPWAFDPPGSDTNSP
Nature of the experiment: Inhibition of human endothelial NOS activity. The method in brief:
as §1

For experiment [4], the species on record is Homo sapiens. Nature of the experiment: Selectivity for human nNOS over human eNOS. The method in brief:
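Ratio of human eNOS IC₅₀ to human nNOS IC₅₀. Each IC₅₀ comes from radiolabelled arginine-to-citrulline conversion, with percent inhibition at 8–12 concentrations.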

The target of experiment [5] is T2, Nitric oxide synthase 3 (Rattus norvegicus, UniProt Q62600).
T2 sequence (Q62600 whole entry): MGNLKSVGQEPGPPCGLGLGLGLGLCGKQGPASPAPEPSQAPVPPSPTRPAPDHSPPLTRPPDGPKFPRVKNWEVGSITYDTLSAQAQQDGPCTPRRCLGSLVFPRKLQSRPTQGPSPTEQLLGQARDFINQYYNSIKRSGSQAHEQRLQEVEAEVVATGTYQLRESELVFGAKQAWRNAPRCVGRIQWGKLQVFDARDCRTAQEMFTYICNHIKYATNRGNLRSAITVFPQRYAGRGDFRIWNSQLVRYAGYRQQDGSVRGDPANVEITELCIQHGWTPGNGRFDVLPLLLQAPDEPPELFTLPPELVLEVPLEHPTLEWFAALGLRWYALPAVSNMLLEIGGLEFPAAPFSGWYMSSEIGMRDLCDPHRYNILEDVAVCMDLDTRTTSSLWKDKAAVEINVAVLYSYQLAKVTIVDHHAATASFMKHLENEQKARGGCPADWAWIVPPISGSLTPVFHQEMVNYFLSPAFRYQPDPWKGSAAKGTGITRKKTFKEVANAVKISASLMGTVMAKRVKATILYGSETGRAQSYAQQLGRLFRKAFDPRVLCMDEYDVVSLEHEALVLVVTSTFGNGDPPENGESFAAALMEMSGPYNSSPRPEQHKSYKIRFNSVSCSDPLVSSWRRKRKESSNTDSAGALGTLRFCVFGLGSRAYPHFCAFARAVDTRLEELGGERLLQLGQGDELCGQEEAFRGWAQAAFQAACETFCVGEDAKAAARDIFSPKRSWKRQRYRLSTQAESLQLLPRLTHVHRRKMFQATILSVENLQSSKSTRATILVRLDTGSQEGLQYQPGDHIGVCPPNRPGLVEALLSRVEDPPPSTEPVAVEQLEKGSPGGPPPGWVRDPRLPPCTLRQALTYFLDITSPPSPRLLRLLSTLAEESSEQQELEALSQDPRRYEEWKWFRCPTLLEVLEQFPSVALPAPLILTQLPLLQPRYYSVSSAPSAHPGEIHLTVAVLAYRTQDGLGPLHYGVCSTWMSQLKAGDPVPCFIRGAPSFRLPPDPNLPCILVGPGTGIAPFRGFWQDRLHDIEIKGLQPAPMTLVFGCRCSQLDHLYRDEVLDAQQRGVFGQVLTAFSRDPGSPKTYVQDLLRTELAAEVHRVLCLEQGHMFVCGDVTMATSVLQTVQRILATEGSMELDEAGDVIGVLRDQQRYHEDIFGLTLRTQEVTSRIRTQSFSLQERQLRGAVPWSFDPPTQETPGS
Nature of the experiment: Inhibition of rat endothelial NOS activity. The method in brief: (§2)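 Rat NOS isoform activity read out as conversion of radiolabelled L-arginine to L-citrulline. Percent inhibition was measured in duplicate at 8–12 concentrations to give IC₅₀.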

The target in experiment [6] is Nitric oxide synthase 1 (Rattus norvegicus, UniProt P29476). Nature of the experiment: Inhibition of rat neuronal NOS activity.
Experiment [7] addresses Nitric oxide synthase, inducible (Rattus norvegicus, UniProt Q06518). Nature of the experiment: Inhibition of rat inducible NOS activity. The method in brief:
as §2

Nitric oxide synthase 1 (Rattus norvegicus, UniProt P29476), sequence (P29476 whole entry): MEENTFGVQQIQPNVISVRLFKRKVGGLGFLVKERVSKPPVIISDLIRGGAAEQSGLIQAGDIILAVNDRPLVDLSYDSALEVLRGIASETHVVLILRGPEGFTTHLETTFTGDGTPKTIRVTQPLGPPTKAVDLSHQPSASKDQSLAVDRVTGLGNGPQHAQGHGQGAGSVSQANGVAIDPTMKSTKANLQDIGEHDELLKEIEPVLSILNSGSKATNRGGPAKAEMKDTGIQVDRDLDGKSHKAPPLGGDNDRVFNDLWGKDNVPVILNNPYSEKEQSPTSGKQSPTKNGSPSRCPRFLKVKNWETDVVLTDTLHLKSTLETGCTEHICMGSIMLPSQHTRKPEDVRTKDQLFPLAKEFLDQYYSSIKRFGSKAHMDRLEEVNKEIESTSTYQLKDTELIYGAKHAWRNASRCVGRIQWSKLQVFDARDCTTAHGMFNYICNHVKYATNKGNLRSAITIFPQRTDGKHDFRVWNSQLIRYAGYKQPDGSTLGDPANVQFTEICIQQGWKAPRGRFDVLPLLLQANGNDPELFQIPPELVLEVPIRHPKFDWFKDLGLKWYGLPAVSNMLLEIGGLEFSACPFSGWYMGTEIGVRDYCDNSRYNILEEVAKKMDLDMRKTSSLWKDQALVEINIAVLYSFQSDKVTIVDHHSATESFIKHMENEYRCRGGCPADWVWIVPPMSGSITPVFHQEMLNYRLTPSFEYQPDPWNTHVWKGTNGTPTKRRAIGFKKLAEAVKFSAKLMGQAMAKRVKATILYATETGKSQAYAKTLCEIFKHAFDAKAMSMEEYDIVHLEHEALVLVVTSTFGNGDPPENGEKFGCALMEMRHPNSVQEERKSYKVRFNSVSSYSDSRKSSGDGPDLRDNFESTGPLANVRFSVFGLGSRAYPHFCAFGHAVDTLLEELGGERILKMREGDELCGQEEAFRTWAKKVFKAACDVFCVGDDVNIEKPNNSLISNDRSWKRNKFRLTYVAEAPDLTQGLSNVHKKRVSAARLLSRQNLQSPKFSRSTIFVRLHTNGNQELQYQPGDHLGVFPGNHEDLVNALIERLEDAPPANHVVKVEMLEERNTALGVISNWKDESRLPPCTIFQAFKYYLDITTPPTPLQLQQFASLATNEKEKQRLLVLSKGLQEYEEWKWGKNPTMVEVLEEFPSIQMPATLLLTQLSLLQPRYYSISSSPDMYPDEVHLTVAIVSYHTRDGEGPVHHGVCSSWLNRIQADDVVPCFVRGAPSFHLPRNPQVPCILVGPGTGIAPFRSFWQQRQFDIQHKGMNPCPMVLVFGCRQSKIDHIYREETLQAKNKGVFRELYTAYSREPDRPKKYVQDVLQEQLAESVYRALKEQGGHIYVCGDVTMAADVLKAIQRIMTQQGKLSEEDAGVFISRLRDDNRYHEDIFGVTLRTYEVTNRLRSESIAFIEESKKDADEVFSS
Nitric oxide synthase, inducible (Homo sapiens, UniProt P35228), sequence (P35228 whole entry, canonical isoform): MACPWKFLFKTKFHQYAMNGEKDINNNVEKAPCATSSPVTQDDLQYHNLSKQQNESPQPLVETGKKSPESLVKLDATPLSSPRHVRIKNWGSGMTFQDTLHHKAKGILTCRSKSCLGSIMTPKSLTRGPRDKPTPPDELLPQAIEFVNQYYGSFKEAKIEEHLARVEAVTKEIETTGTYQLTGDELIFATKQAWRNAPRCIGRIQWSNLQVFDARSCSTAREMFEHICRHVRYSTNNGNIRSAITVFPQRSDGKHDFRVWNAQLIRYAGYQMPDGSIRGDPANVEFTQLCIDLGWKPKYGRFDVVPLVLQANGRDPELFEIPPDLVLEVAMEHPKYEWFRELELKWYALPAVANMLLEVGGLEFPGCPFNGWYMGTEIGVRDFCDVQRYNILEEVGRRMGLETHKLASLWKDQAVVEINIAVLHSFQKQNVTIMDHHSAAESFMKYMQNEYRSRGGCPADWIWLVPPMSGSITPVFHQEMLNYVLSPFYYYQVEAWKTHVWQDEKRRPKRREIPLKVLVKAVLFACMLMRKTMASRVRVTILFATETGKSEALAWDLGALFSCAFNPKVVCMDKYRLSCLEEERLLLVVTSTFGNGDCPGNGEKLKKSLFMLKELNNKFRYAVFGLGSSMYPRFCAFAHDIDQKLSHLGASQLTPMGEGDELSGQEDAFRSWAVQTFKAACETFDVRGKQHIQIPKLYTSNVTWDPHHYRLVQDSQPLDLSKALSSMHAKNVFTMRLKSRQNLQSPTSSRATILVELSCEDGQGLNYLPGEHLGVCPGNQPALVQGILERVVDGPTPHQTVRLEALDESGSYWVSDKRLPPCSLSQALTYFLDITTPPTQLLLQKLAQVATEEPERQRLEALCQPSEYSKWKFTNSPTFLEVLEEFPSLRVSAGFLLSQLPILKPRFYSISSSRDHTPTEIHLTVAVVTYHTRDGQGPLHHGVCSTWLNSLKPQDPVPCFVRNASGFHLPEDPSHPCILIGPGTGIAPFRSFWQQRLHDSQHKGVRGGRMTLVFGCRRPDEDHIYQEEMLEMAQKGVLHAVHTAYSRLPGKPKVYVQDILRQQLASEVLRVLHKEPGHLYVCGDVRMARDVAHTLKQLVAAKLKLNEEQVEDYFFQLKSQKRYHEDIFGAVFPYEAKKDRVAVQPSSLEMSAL
Nitric oxide synthase, inducible (Rattus norvegicus, UniProt Q06518), sequence (Q06518 whole entry): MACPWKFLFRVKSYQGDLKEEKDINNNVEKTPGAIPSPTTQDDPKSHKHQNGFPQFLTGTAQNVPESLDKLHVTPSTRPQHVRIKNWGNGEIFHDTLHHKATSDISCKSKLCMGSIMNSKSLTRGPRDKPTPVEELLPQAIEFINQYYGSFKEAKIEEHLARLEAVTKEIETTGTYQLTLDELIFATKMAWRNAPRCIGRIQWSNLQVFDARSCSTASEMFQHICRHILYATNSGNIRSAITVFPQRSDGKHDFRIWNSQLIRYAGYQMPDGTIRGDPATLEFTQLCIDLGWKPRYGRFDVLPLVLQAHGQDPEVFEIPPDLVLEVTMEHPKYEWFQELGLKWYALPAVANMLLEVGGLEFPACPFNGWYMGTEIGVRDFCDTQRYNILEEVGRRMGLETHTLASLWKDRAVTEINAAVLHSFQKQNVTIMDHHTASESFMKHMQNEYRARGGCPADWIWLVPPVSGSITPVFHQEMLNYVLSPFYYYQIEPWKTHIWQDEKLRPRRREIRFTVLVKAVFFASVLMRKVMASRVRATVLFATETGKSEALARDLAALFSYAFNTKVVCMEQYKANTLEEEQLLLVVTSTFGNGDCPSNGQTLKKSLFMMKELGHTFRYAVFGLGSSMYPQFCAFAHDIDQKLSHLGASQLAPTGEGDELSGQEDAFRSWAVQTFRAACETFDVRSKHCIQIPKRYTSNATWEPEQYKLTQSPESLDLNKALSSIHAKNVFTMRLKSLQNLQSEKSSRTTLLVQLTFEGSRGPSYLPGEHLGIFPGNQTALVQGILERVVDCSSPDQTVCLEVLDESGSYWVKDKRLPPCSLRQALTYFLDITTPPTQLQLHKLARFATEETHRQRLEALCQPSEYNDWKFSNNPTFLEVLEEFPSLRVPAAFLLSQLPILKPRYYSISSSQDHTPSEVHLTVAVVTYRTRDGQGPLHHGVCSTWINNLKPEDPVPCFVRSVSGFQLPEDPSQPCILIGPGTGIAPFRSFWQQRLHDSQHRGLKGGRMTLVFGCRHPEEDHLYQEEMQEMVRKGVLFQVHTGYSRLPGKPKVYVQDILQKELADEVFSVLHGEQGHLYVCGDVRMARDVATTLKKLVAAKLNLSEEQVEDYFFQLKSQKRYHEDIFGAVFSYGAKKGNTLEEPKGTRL

Consider `N=C(Nc1ccc2sc(NCCN3CCOCC3)nc2c1)c1cccs1`, for which the 50% inhibitory concentration (IC50) in experiment [1] stood at 141 µM; in experiment [2], 1300 nM; in experiment [3], 12 µM. The Ratio IC50 in experiment [4] amounted to 9.

For the molecule `N=C(Nc1ccc2sc(NC3CCN(Cc4ccc(F)cc4)CC3)nc2c1)c1cccs1`, the figures for the IC50 in experiment [1], in experiment [2] and in experiment [3] were 91 µM, 800 nM and 13 µM, respectively. Moreover, the Ratio IC50 in experiment [4] was 16.

Consider `COC(=O)c1ccc(CN2CCC(Nc3nc4ccc(N=C(N)c5cccs5)cc4s3)CC2)cc1`, for which the IC50 in experiment [1] is over 100 µM; in experiment [2], 300 nM; in experiment [3] it was 5.2 µM.

Regarding `CCSC(N)=Nc1ccc2sc(N)nc2c1`, the IC50 came to 97 µM in experiment [1], 4600 nM in experiment [2] and 12 µM in experiment [3].

On to `COC(=O)c1ccc(CN2CCC(Nc3nc4ccc(NC(=N)c5cccs5)cc4s3)CC2)cc1`, for which the Ratio IC50 in experiment [4] is 18.

As to `N=C(Nc1ccc2nc(NC3CCN(Cc4ccc(F)cc4)CC3)sc2c1)c1cccs1`, the concentration for half-maximal inhibition (IC50) in experiment [1] is 14 µM; in experiment [2], 200 nM; in experiment [3], 8 µM. In addition, in experiment [4], the Ratio IC50 was 40.

For `N=C(Nc1ccc2nc(NCCc3ccc(Br)cc3)sc2c1)c1cccs1`, the concentration for half-maximal inhibition (IC50) in experiment [5] worked out at 5.2 µM; in experiment [6], 4.7 µM; in experiment [1] it was 75 µM; in experiment [2], 4400 nM; in experiment [3] it was 2.1 µM. For the same molecule, in experiment [4], the Ratio IC50 was 0.5.

As to `COc1cccc(CN2CCC(Nc3nc4ccc(NC(=N)c5cccs5)cc4s3)CC2)c1`, the Ratio IC50 in experiment [4] is 27.

For the molecule `N=C(Nc1ccc2nc(NCCc3ccccn3)sc2c1)c1cccs1`, the half-inhibitory concentration (IC50) in experiment [5] was 3.4 µM; in experiment [6], 0.05 µM; in experiment [1] it was 13 µM; in experiment [2], 1300 nM; in experiment [3], 0.9 µM; in experiment [7], 25 µM. The Ratio IC50 in experiment [4] is 1.

As to `N=C(Nc1ccc2nc(NC3CCN(Cc4ccc(C(=O)O)cc4)CC3)sc2c1)c1cccs1`, the half-maximal inhibitory concentration (IC50) in experiment [1] was over 100 µM; in experiment [2] it was 5100 nM; in experiment [3] it was 59 µM. Further, the Ratio IC50 in experiment [4] came out at 12.

Turning to `COc1ccc(CN2CCC(Nc3nc4ccc(NC(=N)c5cccs5)cc4s3)CC2)cc1`, in experiment [4], the Ratio IC50 worked out at 28.

On to `N=C(Nc1ccc2nc(N)sc2c1)c1cccs1`, for which the figures for the IC50 in experiment [1], in experiment [2] and in experiment [3] were 25 µM, 200 nM and 2.9 µM, respectively. Also, the Ratio IC50 in experiment [4] came to 18.

Consider `N=C(Nc1ccc2sc(NC3CCN(Cc4ccccc4)CC3)nc2c1)c1cccs1`, for which the Ratio IC50 in experiment [4] is 40.

For the molecule `CCSC(=N)Nc1ccc2nc(N)sc2c1`, the values for the IC50 in experiment [1], in experiment [2] and in experiment [3] were 46 µM, 1400 nM and 9.2 µM, respectively. The Ratio IC50 in experiment [4] turned out to be 7.

For the molecule `N=C(Nc1ccc2nc(NC3CCN(Cc4ccccc4)CC3)sc2c1)c1cccs1`, the half-maximal inhibitory concentration (IC50) in experiment [5] stood at 12.5 µM; in experiment [6] it was 0.09 µM; in experiment [1] it was 14 µM; in experiment [2], 500 nM; in experiment [3], 6 µM; in experiment [7] it was 36 µM. Also, the Ratio IC50 in experiment [4] was found to be 12.

In the case of `N=C(Nc1ccc2nc(NC3CCN(CCc4cnc[nH]4)CC3)sc2c1)c1cccs1`, the Ratio IC50 in experiment [4] amounted to 2.

`CCSC(=N)Nc1ccc2sc(N)nc2c1`: the Ratio IC50 in experiment [4] came to 3.

Regarding `CN1CCCC1CCNc1nc2cc(NC(=N)c3cccs3)ccc2s1` (racemic), the IC50 turned out to be 15 µM in experiment [1], 30 nM in experiment [2] and 1.6 µM in experiment [3]. Moreover, in experiment [4], the Ratio IC50 is 53.

On to `COc1cccc(CN2CCC(Nc3nc4ccc(N=C(N)c5cccs5)cc4s3)CC2)c1`, for which the IC50 in experiment [5] was 1.3 µM; in experiment [6], 6.7 µM; in experiment [1] it was over 100 µM; in experiment [2], 100 nM; in experiment [3], 3.8 µM; in experiment [7], 19 µM.

Turning to `NC(=Nc1ccc2sc(NC3CCN(Cc4ccccc4)CC3)nc2c1)c1cccs1`, the IC50 in experiment [1] came to 48 µM; in experiment [2], 400 nM; in experiment [3], 16 µM.

For the molecule `N=C(Nc1ccc2nc(NCCN3CCOCC3)sc2c1)c1cccs1`, the IC50 in experiment [5] was found to be 9.1 µM; in experiment [1], 37 µM; in experiment [2], 200 nM; in experiment [3], 1.5 µM; in experiment [7], 44 µM.

`N=C(Nc1ccc2sc(N)nc2c1)c1cccs1`: the IC50 in experiment [1] is 79 µM; in experiment [2] it was 200 nM; in experiment [3] it was 2.3 µM. Also, the Ratio IC50 in experiment [4] was found to be 13.

As to `N=C(Nc1ccc2nc(NC3CCOCC3)sc2c1)c1cccs1`, the IC50 was determined as 64 µM in experiment [1], 2000 nM in experiment [2] and 16 µM in experiment [3]. In experiment [4], the Ratio IC50 was 8.

For `N=C(Nc1ccc2sc(NCCc3ccccn3)nc2c1)c1cccs1`, the IC50 in experiment [1] was determined as 139 µM; in experiment [2] it was 1100 nM; in experiment [3], 6 µM. Moreover, the Ratio IC50 in experiment [4] was determined as 5.

For the molecule `NC(=Nc1ccc2nc(NC3CCN(CCc4cnc[nH]4)CC3)sc2c1)c1cccs1`, the 50% inhibitory concentration (IC50) in experiment [5] worked out at 4.6 µM; in experiment [6], 4.8 µM; in experiment [1] it was 6 µM; in experiment [2], 300 nM; in experiment [3], 0.7 µM; in experiment [7] it was 26 µM.

As for `COc1ccc(CN2CCC(Nc3nc4ccc(N=C(N)c5cccs5)cc4s3)CC2)cc1`, the IC50 in experiment [1] was 9 µM; in experiment [2], 200 nM; in experiment [3] it was 5.7 µM.
